According to ChEMBL document CHEMBL3228013 (J Med Chem, 1979):
The source made the active and inactive calls. The calls are words filed in the database; no cut-off is given here.

How the values were obtained:
[1] = tested on: KB; test: Cytotoxicity against human KB cells; type: functional, cell-based
[2] = tested on: L1210; test: Antitumor activity against mouse L1210 cells allografted in mouse at 500 mg/kg, ip began on day 1 halved compound dose ended at […], ip measured on day 30; type: functional, organism-based
Outline: (§1)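 Female or male mice bearing L1210 lymphoid leukemia were tested under the NCI standard protocol. Dosing was ip, day 1 only, in aqueous Tween-80, at halved doses starting at 500 mg/kg and generally ending at 62.5 mg/kg. Mean survival time was assessed on day 30, and T/C ≥125% was taken as active.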

[3] = Half life of the compound in 1:4 D2O:[…] containing at 1 x 10^-3 M NaOD at 5 x 10^-2 M by UV-spectroscopy; type: physicochemical; settings: 1:4 D2O:Me2SO-d2 with NaOD
[4] = tested on: Mus musculus; test: Toxicity in mouse allografted with mouse L1210 cells at 500 mg/kg, ip; type: organism-based; parameters: dose 500 mg/kg, route intraperitoneal; settings: in vivo; outline: as §1
[5] = Toxicity in ip dosed mouse allografted with mouse L1210 cells; type: organism-based; settings: in vivo; outline: as §1
[6] = Half life of the compound in 1:1 H2O:ethylalcohol containing 2.08 x 10^-3 M NaOH at 8.3 x 10^-5 M by UV-spectroscopy; type: physicochemical; settings: 1:1 water:ethanol with NaOH
[7] = Half life of the compound in 1:1 H2O:ethylalcohol containing 5 x 10^-3 M NaOH at 8.3 x 10^-5 M by UV-spectroscopy; type: physicochemical; settings: 1:1 water:ethanol with NaOH
[8] = Inhibition of wheat germ orthophosphoric monoester phosphohydrolase using 2-carboxyphenyl phosphate as substrate at 1.5 mM after 2 hrs by UV spectroscopy; settings: triticum aestivum, 1500 µM
Outline: (§2)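 Wheat germ orthophosphoric monoester phosphohydrolase (2.1 units/mg toward 2-carboxyphenyl phosphate) was used. Compound at 1.5 mM was incubated in 0.15 M NaOAc pH 5.0 with glycerin at about 25–26 °C for 2 h, against a reference cell without enzyme, with UV monitoring at 290 nm. 2-Carboxyphenyl phosphate was then added to check remaining enzyme activity.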

[9] = Half life of the compound in 1:1 H2O:ethylalcohol containing 3.33 x 10^-3 M NaOH at 8.3 x 10^-5 M by UV-spectroscopy; type: physicochemical; settings: 1:1 water:ethanol with NaOH
[10] = Half life of the compound in 1:1 H2O:ethylalcohol containing 6.66 x 10^-3 M NaOH at 8.3 x 10^-5 M by UV-spectroscopy; type: physicochemical; settings: 1:1 water:ethanol with NaOH
[11] = Drug metabolism assessed as wheat germ orthophosphoric monoester phosphohydrolase-mediated hydrolysis at 1.5 mM by UV spectroscopy; type: ADME; settings: triticum aestivum, 1500 µM; outline: as §2
[12] = Half life of the compound in 1:1 H2O:ethylalcohol containing 8.33 x 10^-3 M NaOH at 8.3 x 10^-5 M by UV-spectroscopy; type: physicochemical; settings: 1:1 water:ethanol with NaOH

Row | Structure (SMILES) | Activity [1] | Activity [2] | half-life at 50000 µM [3] [min] | Activity [4] | MTD [5] [mg/kg] | half-life at 83 µM [6] [min] | half-life at 83 µM [7] [min] | inhibition (INH) [8] | half-life at 83 µM [9] [min] | half-life at 83 µM [10] [min] | Stability [11] | half-life at 83 µM [12] [min]
1 | O=P(Nc1ccccc1)(Oc1c(F)c(F)c(F)c(F)c1F)N(CCCl)CCCl (configuration not stated) | inactive | inactive | 5.3 | Non-toxic |  |  |  |  |  |  |  | 
2 | NP(=O)(Oc1c(F)c(F)c(F)c(F)c1F)N(CCCl)CCCl (configuration not stated) | inactive | inactive |  |  | 31.2 | 2 | 0.867 | Not Active | 1.33 | 0.717 | Stable | 0.6
3 | Cc1ccc(NP(=O)(Oc2c(F)c(F)c(F)c(F)c2F)N(CCCl)CCCl)cc1 (configuration not stated) | inactive | inactive | 6.53 | Non-toxic |  |  |  |  |  |  |  | 
4 | CCOc1ccc(NP(=O)(Oc2c(F)c(F)c(F)c(F)c2F)N(CCCl)CCCl)cc1 (configuration not stated) | inactive | inactive | 8.17 | Non-toxic |  |  |  |  |  |  |  | 
